Source: PubChem BioAssay (several laboratories)
An excerpt weighted towards active compounds, which were near 2.2% of everything screened.
rCAG RNA binder – molecules binding r(CAG) RNA repeats; r(CAG) RNA repeat, TO-PRO-1 dye displacement fluorescence; inhibition, % at 3 µM; 370,000 compounds, 1.3% hits;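 active = inhibition above the plate cutoff, the mean of all test compounds on that plate plus 3 SD, cut at about 35% in these data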;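 also: 0% = DMSO alone and 100% = 100 µM mitoxantrone as full dye displacement; higher means more dye released from RNA so lower well fluorescence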
ARFGAP1 inh – inhibits rat ARF GTPase activating protein 1. Q62848. AID 651572. inhibition, % at 16.5 µM. 360,000 compounds, 0.26% hits. Arfgap1-stimulated ARF1 GTP hydrolysis, GDP FP detection;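 active = inhibition above a per-plate limit, mean inhibition of low control wells plus 3 SD, cut at about 25% in these data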;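 also: 0% = DMSO wells with enzyme and 100% = wells lacking Arfgap1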
Target sequence (Q62848 1-136 limits assumed): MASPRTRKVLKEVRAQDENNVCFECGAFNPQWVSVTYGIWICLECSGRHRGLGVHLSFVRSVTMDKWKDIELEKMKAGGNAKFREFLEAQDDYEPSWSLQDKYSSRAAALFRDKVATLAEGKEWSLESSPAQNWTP
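system = rat Arfgap1 catalytic domain, aa 1-136 | technique = FP, GDP Alexa 633 tracer displaced from anti-GDP antibody, 620/688 nm | compound = one concentration, 16.5 µM, DMSO 1.26% | medium = HEPES-based buffer, pH 7.5 | timing = compound-enzyme preincubation 20 min, reaction 120 min, detection 60 min, 25 °C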
NadD block – blocks S. aureus nicotinate mononucleotide adenylyltransferase. inhibition, % at 20 µM. 360,000 compounds, 0.78% hits. purified NadD enzyme, colorimetric absorbance read-out. AID 602399; in the data active = inhibition above about 26%
ASAP1 inh – blocks human ASAP1-stimulated Arf1 GTP hydrolysis | GDP FP detection | AID 624377 | inhibition, % at 16.5 µM | 360,000 compounds, 0.19% hits | Q9ULH1; in the data active = inhibition above about 25%;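 also: 0% = vehicle with enzyme and substrate and 100% = no enzyme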
Target sequence (Q9ULH1 325-724 limits assumed): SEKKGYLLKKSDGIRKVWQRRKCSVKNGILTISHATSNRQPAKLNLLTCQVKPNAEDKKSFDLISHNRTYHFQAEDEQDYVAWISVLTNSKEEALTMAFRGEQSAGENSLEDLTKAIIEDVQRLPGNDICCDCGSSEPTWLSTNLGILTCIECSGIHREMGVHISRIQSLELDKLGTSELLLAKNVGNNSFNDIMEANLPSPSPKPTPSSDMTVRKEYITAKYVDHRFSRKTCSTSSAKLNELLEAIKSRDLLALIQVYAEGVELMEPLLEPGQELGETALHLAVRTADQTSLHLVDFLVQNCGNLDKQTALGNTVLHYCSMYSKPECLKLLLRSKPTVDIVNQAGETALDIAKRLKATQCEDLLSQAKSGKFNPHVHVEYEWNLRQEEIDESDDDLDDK
rCAG bind conf – r(CAG) RNA repeat binding, confirmation | shares compounds with rCAG RNA binder | TO-PRO-1 dye displacement fluorescence | inhibition, % at 3 µM | 4,300 compounds, 70% hits | AID 652065;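 active = inhibition above a per-plate cutoff, the mean inhibition of sample wells plus 3 SD, cut at about 35% in these data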;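 also: loss of TO-PRO-1 fluorescence as compound displaces dye from 1x1 AA loop RNA; 0% = DMSO only wells and 100% = 100 µM mitoxantrone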
DNA CAG counter – counter-screen for rCAG RNA binders: DNA CAG dye complex inhibitors; shares compounds with rCAG RNA binder; d(CAG) DNA oligo TO-PRO-1 dye displacement, fluorescence; AID 652068; 4,300 compounds, 94% hits; inhibition, % at 3 µM;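 active = inhibition above its plate's cutoff, the mean test-well inhibition plus 3 SD, cut at about 4.8% in these data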;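 also: 0% = DNA dye mix with DMSO and 100% = 100 µM mitoxantrone; hits displace the dye from DNA and so lower well fluorescence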
DNA CAG DR – DNA CAG dye complex inhibition, dose response counter-screen. shares compounds with rCAG RNA binder. DNA CAG/GTC duplex TO-PRO-1 dye displacement fluorescence. IC50, µM. 250 compounds, 20% hits. AID 686960; in the data active = IC50 below about 10 µM
The depositor's hits bear a star; i = inactive; x = not tested or not shown.

SMILES | rCAG RNA binder | ARFGAP1 inh | NadD block | ASAP1 inh | rCAG bind conf | DNA CAG counter | others
CCCN1C(=O)c2[nH]nc(-c3ccccc3)c2C1c1ccc(Br)cc1 (stereo not drawn) | 2.3 | 2.8 | x | 14.6 | x | x
CSc1ccc(S(=O)(=O)NC2CC2)cc1 | 1.5 | -6.9 | -0.2 | -6.2 | x | x
CCCCCCC12Cc3cc(OC)c(OC)cc3C(O1)C1=C(O2)C(C)(C)CCC1=O (stereo not drawn) | 5.7 | -0.7 | x | -6.0 | x | x
Cc1cccnc1Nc1nc(-c2ccc(O)c(O)c2)cs1 | 38.4* | 11.4 | 1.5 | 13.0 | 54.3* | 19.3*
COc1ccc(-n2c(SCC(=O)Nc3ccccc3-c3ccccc3)nnc2-c2ccccc2)cc1 | 8.4 | x | x | x | x | x
CCC(CC)C1=NN2C(=N)/C(=C/c3ccc(OC(=O)c4ccco4)cc3)C(=O)N=C2S1 | 42.2* | 7.8 | 11.9 | 1.7 | 46.4* | 12.0*
C=CCNC(=O)c1onc(CSc2ccc(C(C)C)cc2)c1C(=O)O | 37.8* | -9.5 | -1.5 | 0.1 | 24.5 | 3.7
Cc1ccc([C@@H]2CC=C(C(=O)O)[C@H](c3ccc(F)cc3)N2S(=O)(=O)c2ccc(C)cc2)cc1 | 54.3* | 7.1 | 2.0 | 19.0 | 61.4* | 24.1*
COC(=O)c1ccc(NC(=O)CCN2C(=O)NC(C)(C)C2=O)cc1 | 1.6 | -4.8 | 0.4 | -5.5 | x | x
CCCCNC(=O)c1onc(CSc2cc(C)cc(C)c2)c1C(=O)O | 35.3* | 9.4 | -3.1 | -8.2 | 26.0 | 4.4*
CC1(C(=O)NS(=O)(=O)c2cccc(OC(F)F)c2)CCN1C(=O)CC(c1ccccc1)c1ccccc1 (stereo not drawn) | 51.7* | 4.3 | 3.1 | -7.0 | 45.8* | 13.8*
Cc1ccc(N(CC(=O)Nc2ccc(Br)c(C)c2)S(=O)(=O)c2c(C)[nH]c(=O)[nH]c2=O)cc1 | 46.7* | -3.7 | 10.0 | 6.7 | 67.1* | 22.6*
COc1ccc(COC[B-](F)(F)F)cc1 | 2.3 | -3.8 | 6.6 | 9.5 | x | x
O=c1cc(CSc2nnnn2-c2ccccc2)nc(Nc2ccc(F)cc2)[nH]1 | 42.8* | 12.2 | 18.0 | 0.5 | 42.5* | 14.8*
CCOc1cc(C(=O)NC(=S)Nc2ccc(Cl)c(C(=O)O)c2)cc(OCC)c1OCC | 40.8* | 7.3 | -0.4 | 0.4 | 27.7 | 5.6*
Cc1ccc(-c2nnn3c2nc(NCCc2ccc(S(N)(=O)=O)cc2)c2ccccc23)cc1 | 5.2 | 9.0 | 21.4 | 15.3 | x | x
O=C(/C=C/NNC(=O)c1ccccc1)c1ccc(Br)cc1 | 13.7 | -1.9 | 1.1 | -10.2 | x | x
NC(c1csc(NC(=O)Nc2cccc(Cl)c2)n1)C1CCCCC1 (stereo not drawn) | 47.1* | 6.8 | 10.2 | 10.7 | 31.4 | 5.9*
COC(=O)c1c(NC(=O)/C=C/C(=O)O)sc(C)c1-c1ccc(C)c(C)c1 | 36.7* | -7.1 | -0.3 | -2.7 | 35.6* | 9.1*
CCc1cc2ccccc2nc1SCC(=O)Nc1cc(OC)c(OC)cc1C(=O)O | 52.8* | 12.9 | 11.1 | -3.7 | 45.3* | 12.8*
COc1cccc(CCNS(=O)(=O)c2c(C)n[nH]c2C)c1 | 1.8 | x | x | x | x | x
CCC(C)[C@@H](C(=O)OC)N(Cc1cn(Cc2ccccc2)nn1)S(=O)(=O)c1ccccc1Br (stereo partly drawn) | -1.0 | x | x | x | x | x
O=C(CCN1C(=O)/C(=C\c2cccs2)SC1=S)Nc1ccc(C(=O)O)cc1 | 54.8* | -23.1 | 6.8 | -7.2 | 39.7* | 11.0*
COCCNC(=S)N1CCC2CC1c1cc(-c3ccc4c(c3)OCO4)ccc12 (stereo not drawn) | 5.8 | 11.0 | -9.7 | -0.3 | x | x
Cc1ccc(-c2ccc(/C=C3/NC(=O)NC3=O)o2)cc1[N+](=O)[O-] | 10.8 | 12.9 | 14.3 | 4.4 | x | x
CCc1ccc(NC(=O)/C(C#N)=C/c2cn(CC(=O)O)c3ccccc23)cc1 | 36.2* | -3.8 | 10.0 | 7.9 | 21.4 | 5.9*
Cc1c(O[C@@H]2O[C@H](CO)[C@@H](O)[C@H](O)[C@H]2O)ccc2c1oc(=O)c1ccccc12 | 2.1 | -6.5 | -3.9 | 8.4 | x | x
